ChEMBL document CHEMBL5678806, “NMS-P937, an orally available, specific small-molecule polo-like kinase 1 inhibitor with antitumor activity in solid and hematologic malignancies” (Mol Cancer Ther, 2012)
Calls of active or inactive are those of the source. The rule behind the calls is not given here.

What was measured:
MIA PaCa-2 = assay: Antiproliferative activity against human MIA PaCa-2 cells assessed as inhibition of cell growth incubated for 72 hrs by cell-titer glo assay; assay type: functional, cell-based; conditions: MIA PaCa-2, 72 h
Method in brief: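 Cells from ATCC or ECACC, kept in supplier-recommended medium with 1% penicillin-streptomycin at 37°C, 5% CO₂. Seeded at 10,000–30,000/cm² (adherent) or 100,000/mL (nonadherent) in medium with 10% fetal calf serum. Dosed after 24 h in duplicate with serial dilutions. Viable cells read by CellTiter-Glo 72 h later. IC50 from sigmoidal fit. At least two independent experiments.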

[1] = Antiproliferative activity against human GBM-0627-GFD cells assessed as inhibition of cell growth incubated for 72 hrs by cell-titer glo assay; assay type: functional, cell-based
Method in brief: (§1)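 Cells seeded 10,000–30,000/cm² (adherent) or 100,000/mL (suspension) in medium with 10% fetal calf serum; after 24 h treated in duplicate with serial dilutions for 72 h. Viable cells read by CellTiter-Glo luminescence; IC50 from sigmoidal fit; at least two independent experiments.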

[2] = Clearance in male cynomolgus monkey at 5 mg/kg, iv by LC-MS analysis; assay type: ADME, organism-based, Macaca fascicularis; conditions: in vivo
HT-29 [3] = assay: Antiproliferative activity against human HT-29 cells assessed as inhibition of colony formation at <= 8 nmol/L incubated for 72 hrs and measured after 18 days by crystal violet staining based analysis; assay type: functional, cell-based
Method in brief: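 HT29 colon adenocarcinoma cells exposed to a range of concentrations for 72 h, then compound removed and cells replated and grown 18 days in compound-free medium; colony formation scored.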

SNB-19 = assay: Antiproliferative activity against human SNB-19 cells assessed as inhibition of cell growth incubated for 72 hrs by cell-titer glo assay; assay type: functional, cell-based; conditions: SNB-19, 72 h
[4] = biological target: Inhibitor of nuclear factor kappa-B kinase subunit beta (Homo sapiens, UniProt O14920); assay: Inhibition of IKK2 (unknown origin) in presence of [gamma-33P]ATP
U2OS = assay: Effect on cell morphology in human U2OS cells expressing GFP/alpha-tubulin fusion protein assessed as misaligned chromosomes […] at 1 uM incubated for 24 hrs by laser scanning confocal microscopy analysis; assay type: functional, cell-based
[5] = Inhibition of AUR1 (unknown origin) in presence of [gamma-33P]ATP; parameters: species or system Homo sapiens
HT-29 [6] = assay: Antitumor activity against human HT-29 cells xenografted in nu/nu mouse assessed as tumor growth inhibition at 45 mg/kg, po administered for 3 days and measured after 1 day relative to control; assay type: functional; conditions: HT-29, 72 h, time 3 day, read-out: TGI
HCT-116 = assay: Antitumor activity against human HCT-116 cells xenografted in nu/nu mouse assessed as tumor growth inhibition at 60 mg/kg, po administered for 8 days relative to control; assay type: functional; conditions: HCT-116, 192 h, time 8 day, read-out: TGI
[7] = biological target: Fibroblast growth factor receptor 4 (Homo sapiens) (UniProt P22455); assay: Inhibition of N-terminal His6-tagged recombinant human FGFR4 (442 to 755 residues) expressed in baculovirus infected Sf21 cells assessed as residual activity at 0.1 uM relative to control
Activated CDC42 kinase 1 = Activated CDC42 kinase 1 (Homo sapiens, UniProt Q07912); assay: Inhibition of N-terminal GST-tagged recombinant human ACK1 (1 to 389 residues) expressed in baculovirus infected Sf21 cells assessed as residual activity at 1 uM relative to control
[8] = biological target: cAMP-dependent protein kinase (PKA) (Homo sapiens) (UniProt P22694+P17612+P22612); assay: Inhibition of recombinant human full-length PKA expressed in E.coli BL21 (DE3) pLysS cells assessed as residual activity at 1 uM relative to control
A2780 = assay: In vivo inhibition of PLK1 in human A2780 cells xenografted in nu/nu mouse assessed as increased TCTP phosphorylation on Ser46 at 60 mg/kg, po administered for 6 to 12 hrs hrs by Western blotting analysis; assay type: functional, organism-based; conditions: time lower 6.0 hrs, time upper […]
[9] = biological target: Tyrosine-protein kinase SYK (Homo sapiens, UniProt P43405); assay: Inhibition of N-terminal His6-tagged recombinant full-length human Syk expressed in baculovirus infected Sf21 cells assessed as residual activity at 0.1 uM relative to control
[10] = biological target: Mitogen-activated protein kinase kinase kinase 5 (Homo sapiens) (UniProt Q99683); assay: Inhibition of N-Terminal GST and C-terminal His6-tagged recombinant human ASK1 (649 to 946 residues) expressed in E. coli cell assessed as residual activity at 1 uM relative to control
SU-DHL-6 = assay: Antiproliferative activity against human SU-DHL-6 cells assessed as inhibition of cell growth incubated for 72 hrs by cell-titer glo assay; assay type: functional, cell-based; conditions: SU-DHL-6, 72 h
[11] = biological target: Tyrosine-protein kinase Lyn (Homo sapiens, UniProt P07948); assay: Inhibition of N-terminal his6-tagged recombinant full-length human Lyn expressed in Sf21 cells assessed as residual activity at 0.1 uM relative to control
SK-OV-3 = assay: Antiproliferative activity against human SK-OV-3 cells assessed as inhibition of cell growth incubated for 72 hrs by cell-titer glo assay; assay type: functional, cell-based; conditions: SK-OV-3, 72 h
[12] = Oral bioavailability in male cynomolgus monkey at 5 mg/kg by LC-MS analysis; assay type: ADME, organism-based, Macaca fascicularis; conditions: in vivo
[13] = biological target: Dual specificity tyrosine-phosphorylation-regulated kinase 2 (Homo sapiens) (UniProt Q92630); assay: Inhibition of 6His-tagged recombinant full-length human DYRK2 expressed in baculovirus infected Sf21 cells assessed as residual activity at 1 uM relative to control
L-363 = assay: Antiproliferative activity against human L-363 cells assessed as inhibition of cell growth incubated for 72 hrs by cell-titer glo assay; assay type: functional, cell-based; conditions: L-363, 72 h
Method in brief: (§2)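 Cells seeded at 10,000–30,000/cm² (adherent) or 100,000/mL (nonadherent) in medium with 10% fetal calf serum; after 24 h, treated in duplicate with serial dilutions for 72 h. Viable cell number read by CellTiter-Glo luminescence; IC50 from sigmoidal fit; at least two independent experiments.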

CAKI-2 = assay: Antiproliferative activity against human CAKI-2 cells assessed as inhibition of cell growth incubated for 72 hrs by cell-titer glo assay; assay type: functional, cell-based; conditions: CAKI-2, 72 h; method in brief: as §1
[14] = system: Angiopoietin-1 receptor (Homo sapiens), Q02763 [R849W]; assay: Inhibition of N-terminal His6-tagged recombinant human Tie2 (771 to end residues) R849W mutant expressed in baculovirus infected Sf21 cells assessed as residual activity at 0.1 uM relative to control
[15] = Antiproliferative activity against human M-07e cells assessed as inhibition of cell growth incubated for 72 hrs by cell-titer glo assay; assay type: functional, cell-based; method in brief: as §2
[16] = AUC in Sprague-Dawley rat at 10 mg/kg, po by LC-MS analysis; assay type: ADME, organism-based; conditions: in vivo
[17] = biological target: Tyrosine-protein kinase ZAP-70 (Homo sapiens, UniProt P43403); assay: Inhibition of ZAP70 (unknown origin) in presence of [gamma-33P]ATP
MDA-MB-436 = assay: Antiproliferative activity against human MDA-MB-436 cells assessed as inhibition of cell growth incubated for 72 hrs by cell-titer glo assay; assay type: functional, cell-based; conditions: MDA-MB-436, 72 h; method in brief: as §2

Tyrosine-protein kinase Lyn, sequence (P07948 2-512 limits assumed): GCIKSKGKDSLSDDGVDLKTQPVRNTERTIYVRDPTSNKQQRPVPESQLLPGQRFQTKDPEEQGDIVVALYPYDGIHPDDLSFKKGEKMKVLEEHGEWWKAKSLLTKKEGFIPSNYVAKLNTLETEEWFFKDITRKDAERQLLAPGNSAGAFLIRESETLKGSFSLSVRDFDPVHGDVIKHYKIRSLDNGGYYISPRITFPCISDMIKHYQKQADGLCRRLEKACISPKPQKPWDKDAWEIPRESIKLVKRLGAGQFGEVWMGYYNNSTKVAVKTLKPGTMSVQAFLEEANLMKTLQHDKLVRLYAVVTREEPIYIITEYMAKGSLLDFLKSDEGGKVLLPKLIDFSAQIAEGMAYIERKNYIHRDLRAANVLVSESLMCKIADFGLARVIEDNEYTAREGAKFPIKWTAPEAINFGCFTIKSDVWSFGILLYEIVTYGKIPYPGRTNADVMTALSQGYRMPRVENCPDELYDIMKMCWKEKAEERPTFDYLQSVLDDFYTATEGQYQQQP
Activated CDC42 kinase 1, sequence (Q07912 whole entry, looked up, the tested form may be a part): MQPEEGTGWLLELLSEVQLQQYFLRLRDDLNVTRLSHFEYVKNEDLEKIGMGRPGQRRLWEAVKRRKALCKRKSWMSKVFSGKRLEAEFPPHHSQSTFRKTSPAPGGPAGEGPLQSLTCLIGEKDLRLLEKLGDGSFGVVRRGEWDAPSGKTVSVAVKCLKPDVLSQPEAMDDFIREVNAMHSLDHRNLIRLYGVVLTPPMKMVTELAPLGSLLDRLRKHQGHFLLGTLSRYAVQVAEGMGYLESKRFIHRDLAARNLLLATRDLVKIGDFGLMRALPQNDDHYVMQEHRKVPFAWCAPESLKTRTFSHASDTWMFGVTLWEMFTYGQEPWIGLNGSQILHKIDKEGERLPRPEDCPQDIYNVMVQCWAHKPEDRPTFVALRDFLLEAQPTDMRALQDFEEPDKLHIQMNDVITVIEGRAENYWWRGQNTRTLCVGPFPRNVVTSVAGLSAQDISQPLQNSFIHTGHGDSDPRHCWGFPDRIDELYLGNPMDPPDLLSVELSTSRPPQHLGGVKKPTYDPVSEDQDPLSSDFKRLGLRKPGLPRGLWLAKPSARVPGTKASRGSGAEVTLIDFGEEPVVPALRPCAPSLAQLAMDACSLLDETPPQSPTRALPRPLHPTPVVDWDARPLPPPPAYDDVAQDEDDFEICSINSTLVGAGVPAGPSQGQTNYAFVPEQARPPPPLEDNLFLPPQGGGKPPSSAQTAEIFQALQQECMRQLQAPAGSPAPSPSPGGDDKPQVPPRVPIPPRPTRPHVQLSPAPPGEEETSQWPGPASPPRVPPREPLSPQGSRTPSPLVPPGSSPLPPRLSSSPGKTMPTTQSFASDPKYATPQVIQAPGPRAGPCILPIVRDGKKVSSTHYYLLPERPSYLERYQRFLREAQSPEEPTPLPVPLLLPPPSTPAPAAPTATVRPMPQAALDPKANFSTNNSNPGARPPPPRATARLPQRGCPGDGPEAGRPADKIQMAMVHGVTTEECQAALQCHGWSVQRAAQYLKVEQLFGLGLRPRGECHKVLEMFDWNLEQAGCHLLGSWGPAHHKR
Angiopoietin-1 receptor (Homo sapiens), Q02763 [R849W], sequence (Q02763 whole entry R849W): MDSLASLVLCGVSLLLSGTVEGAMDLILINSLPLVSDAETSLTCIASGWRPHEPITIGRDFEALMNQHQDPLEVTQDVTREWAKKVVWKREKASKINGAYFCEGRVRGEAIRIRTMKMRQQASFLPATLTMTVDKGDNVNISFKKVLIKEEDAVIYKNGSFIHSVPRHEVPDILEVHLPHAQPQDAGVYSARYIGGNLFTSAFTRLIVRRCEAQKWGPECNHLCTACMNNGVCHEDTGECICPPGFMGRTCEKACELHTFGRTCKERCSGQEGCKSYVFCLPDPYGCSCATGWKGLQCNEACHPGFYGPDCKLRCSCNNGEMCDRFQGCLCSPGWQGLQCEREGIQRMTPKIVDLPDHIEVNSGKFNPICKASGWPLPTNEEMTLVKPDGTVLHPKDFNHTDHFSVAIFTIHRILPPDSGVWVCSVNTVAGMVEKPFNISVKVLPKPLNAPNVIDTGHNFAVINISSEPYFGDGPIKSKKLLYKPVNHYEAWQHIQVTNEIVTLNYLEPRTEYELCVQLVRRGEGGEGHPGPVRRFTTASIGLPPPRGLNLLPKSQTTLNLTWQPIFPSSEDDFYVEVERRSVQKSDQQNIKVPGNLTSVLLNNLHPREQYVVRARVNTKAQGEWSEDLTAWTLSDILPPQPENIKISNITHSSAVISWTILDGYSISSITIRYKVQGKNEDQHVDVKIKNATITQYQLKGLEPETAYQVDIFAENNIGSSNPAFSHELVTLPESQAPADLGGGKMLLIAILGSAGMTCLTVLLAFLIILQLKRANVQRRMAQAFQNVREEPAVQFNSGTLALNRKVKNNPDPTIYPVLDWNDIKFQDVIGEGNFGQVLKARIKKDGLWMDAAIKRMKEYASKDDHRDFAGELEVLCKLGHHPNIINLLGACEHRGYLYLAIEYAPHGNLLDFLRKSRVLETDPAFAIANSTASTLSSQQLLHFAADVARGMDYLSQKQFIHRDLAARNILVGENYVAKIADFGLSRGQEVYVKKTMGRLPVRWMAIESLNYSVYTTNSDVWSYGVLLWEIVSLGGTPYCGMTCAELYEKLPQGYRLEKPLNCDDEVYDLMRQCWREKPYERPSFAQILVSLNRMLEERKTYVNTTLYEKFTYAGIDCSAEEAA
Inhibitor of nuclear factor kappa-B kinase subunit beta, sequence (O14920 whole entry, the tested form may be a part): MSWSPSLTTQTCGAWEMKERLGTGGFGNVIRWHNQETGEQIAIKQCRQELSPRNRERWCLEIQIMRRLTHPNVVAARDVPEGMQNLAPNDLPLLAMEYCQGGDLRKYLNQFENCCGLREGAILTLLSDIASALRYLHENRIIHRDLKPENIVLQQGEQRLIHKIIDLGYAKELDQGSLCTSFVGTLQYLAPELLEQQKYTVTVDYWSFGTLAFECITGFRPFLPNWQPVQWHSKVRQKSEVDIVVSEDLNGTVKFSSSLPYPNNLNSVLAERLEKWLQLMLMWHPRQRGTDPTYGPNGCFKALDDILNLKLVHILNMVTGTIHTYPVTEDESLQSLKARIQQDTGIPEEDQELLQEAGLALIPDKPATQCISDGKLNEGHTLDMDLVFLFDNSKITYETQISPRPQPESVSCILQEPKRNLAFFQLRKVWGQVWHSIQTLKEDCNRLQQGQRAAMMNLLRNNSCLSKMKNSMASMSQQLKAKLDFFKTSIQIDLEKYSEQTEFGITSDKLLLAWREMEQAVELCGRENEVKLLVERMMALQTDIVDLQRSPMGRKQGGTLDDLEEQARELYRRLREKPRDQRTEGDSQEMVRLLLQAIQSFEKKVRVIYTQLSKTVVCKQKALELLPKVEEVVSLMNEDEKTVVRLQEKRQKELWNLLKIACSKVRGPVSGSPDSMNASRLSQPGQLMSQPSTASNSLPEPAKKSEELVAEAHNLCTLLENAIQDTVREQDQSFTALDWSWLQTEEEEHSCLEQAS
Tyrosine-protein kinase ZAP-70, sequence (P43403 whole entry): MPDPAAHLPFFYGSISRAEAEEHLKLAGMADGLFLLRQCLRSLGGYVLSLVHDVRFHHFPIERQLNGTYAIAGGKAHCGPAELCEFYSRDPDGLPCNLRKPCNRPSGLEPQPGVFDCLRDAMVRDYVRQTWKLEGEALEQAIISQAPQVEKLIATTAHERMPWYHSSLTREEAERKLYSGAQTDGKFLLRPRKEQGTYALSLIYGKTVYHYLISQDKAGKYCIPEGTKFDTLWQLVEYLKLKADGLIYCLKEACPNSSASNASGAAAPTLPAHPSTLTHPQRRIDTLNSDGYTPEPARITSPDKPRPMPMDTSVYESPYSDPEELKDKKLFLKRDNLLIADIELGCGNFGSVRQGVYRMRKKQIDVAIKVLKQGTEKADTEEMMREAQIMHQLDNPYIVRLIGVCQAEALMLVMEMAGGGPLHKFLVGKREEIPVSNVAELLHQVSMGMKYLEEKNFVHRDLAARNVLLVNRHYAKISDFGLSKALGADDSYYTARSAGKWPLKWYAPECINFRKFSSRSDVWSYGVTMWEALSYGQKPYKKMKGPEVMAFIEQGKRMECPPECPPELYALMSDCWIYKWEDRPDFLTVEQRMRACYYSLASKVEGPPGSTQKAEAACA
Dual specificity tyrosine-phosphorylation-regulated kinase 2 (Homo sapiens), sequence (Q92630 whole entry): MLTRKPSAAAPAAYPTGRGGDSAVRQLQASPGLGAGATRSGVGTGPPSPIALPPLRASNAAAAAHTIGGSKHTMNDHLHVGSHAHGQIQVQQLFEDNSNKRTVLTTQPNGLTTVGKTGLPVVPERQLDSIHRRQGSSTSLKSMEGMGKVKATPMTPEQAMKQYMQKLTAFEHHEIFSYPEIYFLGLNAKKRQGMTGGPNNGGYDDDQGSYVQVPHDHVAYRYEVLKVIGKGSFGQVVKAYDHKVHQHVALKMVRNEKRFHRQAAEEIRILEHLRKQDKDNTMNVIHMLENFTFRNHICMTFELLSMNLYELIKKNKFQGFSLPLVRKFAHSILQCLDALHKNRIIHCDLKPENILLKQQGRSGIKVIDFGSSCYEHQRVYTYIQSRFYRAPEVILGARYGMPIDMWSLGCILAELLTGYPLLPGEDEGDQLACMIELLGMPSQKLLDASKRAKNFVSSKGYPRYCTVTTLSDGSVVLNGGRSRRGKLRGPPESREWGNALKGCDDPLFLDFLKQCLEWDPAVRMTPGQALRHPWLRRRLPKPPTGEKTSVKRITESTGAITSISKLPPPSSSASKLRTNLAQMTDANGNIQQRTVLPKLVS

Structure (SMILES): CN1CCN(c2ccc(OC(F)(F)F)c(Nc3ncc4c(n3)-c3c(c(C(N)=O)nn3CCO)CC4)c2)CC1 [ONVANSERTIB]
- IC50 (MIA PaCa-2): 0.112 µM
- IC50 [1]: 0.056 µM
- clearance [2]: 11.2 mL/min/kg
- Activity (HT-29 [3]): Active
- IC50 (SNB-19): 0.224 µM
- IC50 [4]: > 10 µM
- Activity (U2OS): Active
- IC50 [5]: > 10 µM
- inhibition in vivo at 45 mg/kg (HT-29 [6]): 72%
- inhibition in vivo at 60 mg/kg (HCT-116): 79%
- Activity [7]: 93%
- Activity (Activated CDC42 kinase 1): 89%
- Activity [8]: 85%
- inhibition (A2780): inactive
- Activity [9]: 96%
- Activity [10]: 125%
- IC50 (SU-DHL-6): 0.05 µM
- Activity [11]: 156%
- IC50 (SK-OV-3): 0.191 µM
- F [12]: 35%
- Activity [13]: 83%
- IC50 (L-363): 0.037 µM
- IC50 (CAKI-2): 0.083 µM
- Activity [14]: 74%
- IC50 [15]: 0.066 µM
- AUC [16]: 46.4 µM·h
- IC50 [17]: > 10 µM
- IC50 (MDA-MB-436): 0.093 µM
